Results from ChEMBL document CHEMBL2157961, “Optimisation of pharmacokinetic properties in a neutral series of 11β-HSD1 inhibitors” (Bioorg Med Chem Lett, 2012).
≈ marks a conversion by molar mass, not a printed value.

Assays:
[1] = Lipophilicity, log D of the compound at pH 7.4; format: physicochemical; conditions: buffer
[2] = Oral bioavailability in rat; format: ADME, organism-based; conditions: in vivo
[3] = Oral bioavailability in dog at 1 mg/kg; format: ADME, organism-based, Canis lupus familiaris; conditions: in vivo
[4] = Cmax in dog at 1 mg/kg, po and iv; format: ADME, organism-based, Canis lupus familiaris; design: dose 1 mg/kg, route oral; conditions: in vivo
Canis familiaris = assay: Volume of distribution at steady state in dog at 1 mg/kg, po and iv; format: ADME, organism-based, Canis lupus familiaris; design: dose 1 mg/kg, route oral; conditions: in vivo
[5] = Apparent permeability across basolateral to apical side in MDCK cells at 10 uM; format: ADME, cell-based, Canis lupus familiaris; conditions: dog
In short: (§1)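 Test compound at […] incubated on cultured MDCK cell monolayers. Apparent permeability measured in both directions, apical to basolateral and basolateral to apical.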

[6] = Apparent permeability across apical to basolateral side in MDCK cells at 10 uM; format: ADME, cell-based, Canis lupus familiaris; conditions: dog; in short: as §1
[7] = Aqueous solubility in phosphate buffer at pH 7.4 after 24 hrs; format: physicochemical
In short: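 Solubility measured on crystalline material in aqueous phosphate buffer, pH 7.4, after 24 h at 25 °C.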

logD [1] | bioavailability [2] | SMILES | also measured
2 | 0% | CCCSc1ncncc1C(=O)N[C@H]1C2CC3CC1C[C@](O)(C3)C2 | 
2.8 | 63% | CCCSc1nc(C)ccc1C(=O)N[C@H]1C2CC3CC1C[C@](O)(C3)C2 | bioavailability [3]: 5%; Cmax [4]: 150 nM; Vdss (Canis familiaris): 0.4 L/kg
2.5 | 74% | CCCSc1nc(C)ncc1C(=O)N[C@H]1C2CC3CC1C[C@](O)(C3)C2 | bioavailability [3]: 110%; Cmax [4]: 490 nM; Vdss (Canis familiaris): 0.3 L/kg
3.3 | 30% | CCCSc1nc(NC)ccc1C(=O)N[C@H]1C2CC3CC1C[C@](O)(C3)C2 | 
2.9 |  | CCCSc1nc(NC)ncc1C(=O)N[C@H]1C2CC3CC1C[C@](O)(C3)C2 | 
3.8 | 24% | CCCSc1nc(N(C)C)ccc1C(=O)N[C@H]1C2CC3CC1C[C@](O)(C3)C2 | 
3.4 |  | CCCSc1nc(N(C)C)ncc1C(=O)N[C@H]1C2CC3CC1C[C@](O)(C3)C2 | 
2.9 | 64% | CCCSc1nc(N2CCOCC2)ccc1C(=O)N[C@H]1C2CC3CC1C[C@](O)(C3)C2 | bioavailability [3]: 0%; Vdss (Canis familiaris): 0.5 L/kg
2.8 | 83% | CCCSc1nc(N2CCOCC2)ncc1C(=O)N[C@H]1C2CC3CC1C[C@](O)(C3)C2 | bioavailability [3]: 10%; Cmax [4]: 40 nM; Vdss (Canis familiaris): 0.7 L/kg
1.6 | 98% | CCCCc1nc(C)ncc1C(=O)N[C@H]1C2CC3CC1C[C@](O)(C3)C2 | 
1.9 | 84% | Cc1ncc(C(=O)N[C@H]2C3CC4CC2C[C@](O)(C4)C3)c(C(C)(C)C)n1 | 
1.4 | 100% | Cc1ncc(C(=O)N[C@H]2C3CC4CC2C[C@](O)(C4)C3)c(CC(C)C)n1 | 
1.2 |  | Cc1ncc(C(=O)N[C@H]2C3CC4CC2C[C@](O)(C4)C3)c(CC2CC2)n1 | 
2.1 | 50% | Cc1ncc(C(=O)N[C@H]2C3CC4CC2C[C@](O)(C4)C3)c(CC2CCCC2)n1 | 
1.1 |  | Cc1ncc(C(=O)N[C@H]2C3CC4CC2C[C@](O)(C4)C3)c(-c2ccccc2)n1 | 
1.2 |  | Cc1ncc(C(=O)N[C@H]2C3CC4CC2C[C@](O)(C4)C3)c(C2CC2)n1 | 
2 | 77% | Cc1ncc(C(=O)N[C@H]2C3CC4CC2C[C@](O)(C4)C3)c(C2CCCC2)n1 | bioavailability [3]: 58%; Cmax [4]: 170 nM; Vdss (Canis familiaris): 0.9 L/kg
1.6 | 75% | Cc1ccc(C(=O)N[C@H]2C3CC4CC2C[C@](O)(C4)C3)c(C2CC2)n1 | bioavailability [3]: 37%; Cmax [4]: 260 nM; Vdss (Canis familiaris): 0.3 L/kg
2 | 100% | O=C(N[C@H]1C2CC3CC1C[C@](O)(C3)C2)c1ccc(N2CCOCC2)nc1C1CC1 | bioavailability [3]: 25%; Cmax [4]: 40 nM; Vdss (Canis familiaris): 0.6 L/kg
3.8 | 31% | CCCOc1nc(N2CCOCC2)ccc1C(=O)N[C@H]1C2CC3CC1C[C@](O)(C3)C2 | 
1.2 |  | Cc1nc(N2CCOCC2)ncc1C(=O)N[C@H]1C2CC3CC1C[C@](O)(C3)C2 | 
2.6 | 100% | CC(C)(C)c1nc(N2CCOCC2)ncc1C(=O)N[C@H]1C2CC3CC1C[C@](O)(C3)C2 | 
2.1 | 100% | O=C(N[C@H]1C2CC3CC1C[C@](O)(C3)C2)c1cnc(N2CCOCC2)nc1C1CC1 | bioavailability [3]: 100%; Papp B→A at 10 µM [5]: 30 ×10⁻⁶ cm/s; Papp A→B at 10 µM [6]: 19 ×10⁻⁶ cm/s; Cmax [4]: 360 nM; Vdss (Canis familiaris): 0.9 L/kg; solubility at 24 h [7]: 240 µM (≈ 95.6 µg/mL)
2.4 | 45% | O=C(N[C@H]1C2CC3CC1C[C@](O)(C3)C2)c1cnc(N2CCOCC2)nc1C1CCC1 | 
3 | 67% | O=C(N[C@H]1C2CC3CC1C[C@](O)(C3)C2)c1cnc(N2CCOCC2)nc1C1CCCC1 | 
3.2 | 31% | O=C(N[C@H]1C2CC3CC1C[C@](O)(C3)C2)c1cnc(N2CCOCC2)nc1C1CCCCC1 | 
1.8 |  | CC1(c2nc(N3CCOCC3)ncc2C(=O)N[C@H]2C3CC4CC2C[C@](O)(C4)C3)CC1 | 
3 | 36% | CCCOc1nc(N2CCOCC2)ncc1C(=O)N[C@H]1C2CC3CC1C[C@](O)(C3)C2 | 
